Source: PubChem BioAssay
CHRM5 antagonist: blocks acetylcholine activation of human M5 receptor | P08912 | CHO-hM5 cells, Fluo-8 calcium fluorescence, ACh EC80 | inhibition, % at 3 µM | 0.59% of 360,000 active | AID 624040;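 active = inhibition above a per-plate cutoff, the mean of that plate's test compounds plus 3 SD, cut at about 27% in these data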
CHRM4 agonist: CHRM4 agonism in calcium assay; P08173; CHO-K1 hM4/Gqi5, Fluo-8 calcium fluorescence; vehicle 0%, full acetylcholine response 100%; activation, % at 3 µM; 0.14% of 360,000 active; AID 624127;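 active = activation above the run mean over all test wells plus 3 SD, cut at about 32% in these data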;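 note: peak over basal fluorescence ratio per well then scaled between controls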
Target sequence (P08173 whole entry, looked up): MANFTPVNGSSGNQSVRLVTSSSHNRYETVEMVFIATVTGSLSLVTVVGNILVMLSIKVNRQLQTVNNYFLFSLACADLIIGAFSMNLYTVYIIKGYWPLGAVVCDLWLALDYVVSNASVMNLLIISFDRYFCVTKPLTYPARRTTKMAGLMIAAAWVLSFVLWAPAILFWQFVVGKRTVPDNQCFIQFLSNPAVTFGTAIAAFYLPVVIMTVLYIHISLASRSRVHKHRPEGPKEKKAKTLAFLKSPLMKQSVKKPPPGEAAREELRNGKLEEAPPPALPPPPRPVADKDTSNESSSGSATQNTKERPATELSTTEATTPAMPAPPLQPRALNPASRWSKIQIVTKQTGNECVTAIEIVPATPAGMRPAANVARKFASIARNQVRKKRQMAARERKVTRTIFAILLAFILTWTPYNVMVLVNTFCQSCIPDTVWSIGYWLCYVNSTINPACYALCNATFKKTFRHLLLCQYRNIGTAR
CHRM5 agonist: agonists of human muscarinic M5 receptor (CHRM5). CHO-K1 hM5 cells, Fluo-8 calcium fluorescence; 0% DMSO wells, 100% maximal acetylcholine response. activation, % at 3 µM. 0.19% of 360,000 active. AID 624037;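 active = activation above the run's mean over test compounds plus 3 SD, cut at about 23% in these data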;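 note: signal is peak over basal fluorescence ratio across the kinetic read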
CHRM4 PAM: CHRM4 positive allosteric modulation. activation, % at 3 µM. AID 624126. 0.4% of 360,000 active. CHO-K1 hM4/Gqi5, Fluo-8 calcium fluorescence, ACh EC20; 0% = ACh EC20, 100% = maximal ACh. P08173;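 active = activation above its plate's cutoff, the mean activation of sample wells plus 3 SD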
CHRM4 antagonist: CHRM4 antagonism in calcium assay | inhibition, % at 3 µM | 0.73% of 360,000 active | P08173 | CHO-hM4 cells, ACh EC80, Fluo-8 calcium fluorescence | AID 624125;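 active = inhibition above its plate's cutoff, the mean inhibition of sample wells plus 3 SD, cut at about 27% in these data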
CHRM5 PAM: CHRM5 positive allosteric modulation; 0.3% of 360,000 active; CHO-K1 hM5, Fluo-8 calcium, ACh EC20 PAM; 0% = ACh EC20, 100% = ACh EC100; activation, % at 3 µM;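 active = activation above the run cutoff, the mean activation of all test compounds plus 3 SD, cut at about 18% in these data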
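Replicates: One well per compound, no replicates | System: Human M5 receptor in CHO-K1 cells | Benchmarks: Low control EC20 acetylcholine (0%), high control EC100 acetylcholine (100%) | Probe or stimulus: Acetylcholine, EC20 level | Times: Fluo-8 loading 80 min at 37 °C plus 30 min room temperature | Signal: Intracellular calcium via Fluo-8 fluorescence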
Numbers stand for hits; - = inactive; ! = a repeat was not active. In the library only some 1.8% were active in any assay of this set; here they are far more common.

SMILES	CHRM5 antagonist	CHRM4 agonist	CHRM5 agonist	CHRM4 PAM	CHRM4 antagonist	CHRM5 PAM
C=CS(=O)(=O)N(Cc1ccccc1)[C@H](CO)CC(C)C	-	-	-	-	-	-
COC(/C(=N/O)c1ccc(Cl)cc1)c1ccccc1 (centres undefined)	29.4	-	-	-	28.3	-
COc1ccc(NCc2nnc(SCC(=O)c3ccc(OC)cc3)n2C)cc1	33	-	-	-	-	36
Cc1ccc(-c2ccc(=O)n(CC(=O)NCCN(CC(C)C)CC(C)C)n2)cc1	-	-	-	-	-	24
O=C(Nc1ccccc1C(=O)NCCc1ccc(O)cc1)c1ccco1	-	-	-	-	-	-
N#C/C(=N\Nc1ccc(S(=O)(=O)N2CCc3ccccc32)cc1)C(N)=S	-	-	-	-	-	-
COc1ccc(C(=O)/C=C/C(=O)N(CC(=O)NC2CCCCC2)CC2CCCO2)c(O)c1 (centres undefined)	-	-	-	-	29	-
COc1ccc(NC(=O)COc2ccccc2C(=O)NCC(c2ccccc2)N(C)C)cc1Cl (centres undefined)	56.6	-	-	-	-	-
CSc1ccccc1CNc1nc(NCC2CC2)nc2ccsc12	30.3	-	-	-	-	-
CC(C)C(=O)N1CCN(c2ccccc2NC(=O)c2ccc(C#N)cc2F)CC1	-	-	-	-	-	-
O=C(CC1C(=O)NCCN1Cc1ccc(F)cc1)NC1CCCCCCC1 (centres undefined)	-	-	-	-	45	-
COc1ccc(S(=O)(=O)N2CCN(C(=O)c3cc(C)nc4ccccc34)CC2)cc1OC	-	-	-	-	-	-
COc1ccc(CCN(C)C2CCCN(C(=O)Cn3cnnn3)C2)cc1OC (centres undefined)	-	-	-	-	-	-
CC[N+](CC)(CC)CCC(O)(c1ccccc1)C1CCCCC1 (centres undefined)	99	-	-	-	99	-
CN(C)S(=O)(=O)c1ccc(-c2csc(N/N=C/c3ccco3)n2)cc1	-	-	-	-	30	-
NC(Cc1ccc(Cl)cc1)c1csc(Nc2cc(NCCCO)ncn2)n1 (centres undefined)	-	-	-	-	-	-
O=C(N/N=C/c1ccco1)C1CC1(c1ccccc1)c1ccccc1 (centres undefined)	-	-	-	-	28.4	-
Cc1c(C(=O)OC(C)C(C)C[N+](C)(C)C)oc2ccccc12 (centres undefined)	-	-	-	-	77.2	-
CC1(c2ccc(OC(F)F)cc2)NC(=O)N(CC(=O)Nc2ccc3c(c2)OCO3)C1=O (centres undefined)	-	32	41	-	-	-
Cc1ccc(S(=O)(=O)NCCC(=O)NCC(=O)Nc2c(C)cccc2C)cc1C	-	-	-	-	-	-
CC1=C/C(=C\C=C(C#N)C#N)N(C)c2ccccc21	-	-	42.6	-	-	-
COc1ccc(N=Cc2oc3ccc4ccccc4c3c2O)cc1	-	-	46.6	-	-	-
CCNS(=O)(=O)c1ccc(CCC(=O)Nc2ccc(C(=O)OC)cc2)cc1	-	-	-	29	-	-
Cc1ccnc(N/C=C(\C#N)c2nc(-c3cccc(Br)c3)cs2)c1	-	135.1	53.0	-	30.7	-
CC[N+](CC)(CC)CCOc1ccc(/C=C/c2ccccc2)cc1	95	-	-	-	27	-
SMILES	CHRM5 antagonist	CHRM4 agonist	CHRM5 agonist	CHRM4 PAM	CHRM4 antagonist	CHRM5 PAM
O=C(NCc1ccccc1Br)c1ccc2c(c1)OCCO2	-	-	-	-	-	-
COc1ccc([C@H]2CN(c3ccc(OC)cc3)C(=O)[C@@H]2CC(=O)Nc2ccc(Br)cc2)cc1	-	-	-	-	-	-
O=C(C[n+]1cc(-c2ccccc2)n2c1CCC2)Nc1nc(-c2ccc(F)cc2)cs1	-	-	-	-	-	-
O=C(Nc1cccc(C(F)(F)F)c1)C1Cc2c(-c3ccc(Cl)cc3)ccnc2O1 (centres undefined)	-	-	-	16.7	-	-
CCC/C(O)=C1\C(=O)CC(C)(C)CC1=Nc1ccc(OC)cc1	-	-	-	-	-	-
COc1ccccc1CNC(=O)C1CC(c2ccccc2[N+](=O)[O-])=NO1 (centres undefined)	-	-	-	-	-	20.7
NS(=O)(=O)c1ccc(NC(=O)COC(=O)COc2ccc(Br)cc2)cc1	-	-	-	-	-	-
CCN(CC)CCCN(C(=O)c1ccc(Br)cc1)c1nc(-c2ccc(OC)cc2)cs1	-	-	-	46.5	-	-
